Compound activity from PubChem.
Apaf-1 act = activators of human Apaf-1 apoptosome, primary screen, biochemical, DEVD-Rh110 fluorescence, uHTS; Apaf-1 apoptosome caspase-3 activation; hits give low values; hit rate 0.31% among 330,000; activity change, negative = activation, % at 20 µM; Apoptotic protease-activating factor 1 (Homo sapiens), O14727;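 active = activity change at or below -40% at 20 µM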
Target sequence (O14727 whole entry, looked up): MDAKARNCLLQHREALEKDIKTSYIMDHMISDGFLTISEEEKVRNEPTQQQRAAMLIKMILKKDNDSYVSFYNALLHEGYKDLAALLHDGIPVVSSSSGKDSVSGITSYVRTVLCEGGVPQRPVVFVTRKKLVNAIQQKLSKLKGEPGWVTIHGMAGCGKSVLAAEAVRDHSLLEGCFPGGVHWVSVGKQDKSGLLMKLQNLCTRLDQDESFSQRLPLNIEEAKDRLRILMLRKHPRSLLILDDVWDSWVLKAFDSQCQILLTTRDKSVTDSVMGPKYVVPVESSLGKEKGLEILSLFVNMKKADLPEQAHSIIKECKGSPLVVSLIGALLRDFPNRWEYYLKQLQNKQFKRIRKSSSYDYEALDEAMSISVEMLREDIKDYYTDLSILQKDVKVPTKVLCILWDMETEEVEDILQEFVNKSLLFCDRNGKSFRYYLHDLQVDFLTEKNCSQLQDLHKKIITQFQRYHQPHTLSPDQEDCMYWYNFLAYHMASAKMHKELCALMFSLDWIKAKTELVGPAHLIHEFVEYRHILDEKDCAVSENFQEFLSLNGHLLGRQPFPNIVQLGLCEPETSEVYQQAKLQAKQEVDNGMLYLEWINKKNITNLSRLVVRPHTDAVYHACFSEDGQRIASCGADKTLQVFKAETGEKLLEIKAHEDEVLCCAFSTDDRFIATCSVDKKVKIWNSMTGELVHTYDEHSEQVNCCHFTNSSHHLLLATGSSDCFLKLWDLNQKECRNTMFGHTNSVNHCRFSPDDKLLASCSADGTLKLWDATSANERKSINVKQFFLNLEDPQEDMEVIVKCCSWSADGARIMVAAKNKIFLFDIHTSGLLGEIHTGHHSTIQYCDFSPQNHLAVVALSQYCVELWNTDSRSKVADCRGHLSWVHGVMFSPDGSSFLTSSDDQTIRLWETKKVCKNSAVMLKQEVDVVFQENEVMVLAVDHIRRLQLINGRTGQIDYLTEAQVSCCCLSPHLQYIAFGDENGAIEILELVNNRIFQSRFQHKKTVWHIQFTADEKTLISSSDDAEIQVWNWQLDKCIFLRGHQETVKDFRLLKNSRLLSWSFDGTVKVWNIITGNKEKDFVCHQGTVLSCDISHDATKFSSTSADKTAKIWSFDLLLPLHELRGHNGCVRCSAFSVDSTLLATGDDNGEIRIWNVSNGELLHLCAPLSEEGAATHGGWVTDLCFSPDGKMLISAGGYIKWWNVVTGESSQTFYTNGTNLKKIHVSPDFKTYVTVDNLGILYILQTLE
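Material: biochemical Apaf-1 apoptosome reconstitution; Medium: 20 mM HEPES buffer, pH 7.5, containing CHAPS and BSA; Reagent: dATP, cytochrome c, and (Z-DEVD)2-Rh110 caspase-3 substrate; Times: 30 min preincubation, 50 min reaction, room temperature; Signal: Rh110 fluorescence, excitation 480 nm, emission 540 nm; Measure: Caspase-3 activity via Apaf-1.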
Rh110 act interf = Rh110 fluorescence interference by putative Apaf-1 activators, confirmation, artefact control for Apaf-1 activator project, biochemical, 20 µM | shares compounds with Apaf-1 act | quenched caspase reaction, Ex480/Em540 | fluorescence interference (activity change), % at 20 µM, hits read low | 980 tested, under 10 active | AID 504616, 2011;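 active = mean activity change at or below -40% when tested at 20 µM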
Apaf-1 act conf = Apaf-1 activators, single-dose retest, confirmation, biochemical, fluorescence, DEVD-Rh110, 20 µM | activity change, negative = activation, % at 20 µM | hit rate 5% among 980 | shares compounds with Apaf-1 act | AID 504617, 2011 | reconstituted apoptosome caspase-3 activity; hits give low values;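 active = mean activity change at or below -40%, meaning activation of 40% or more, at 20 µM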
Numbers without * were called inactive. Only a sample is shown.

SMILES	Apaf-1 act	others
Clc1ccc(C[n+]2c(-c3ccccc3)cc(-c3ccccc3)cc2-c2ccccc2)cc1	52.2
COCCNC(=O)c1c(NC(=O)c2ccco2)n(Cc2ccccc2)c2nc3ccccc3nc12	52.8
CCC(COC(=O)c1cc(OC)c(OC)c(OC)c1)(c1ccccc1)N(C)C (centres undefined)	12.3
NCCc1ccc(OCc2ccccc2)c(OCc2ccccc2)c1	46.5
O=C1NC(=O)N(c2ccc(Cl)cc2)C(=O)/C1=C/c1coc2ccc(O)cc2c1=O	-40.9*	Rh110 act interf=0.0;Apaf-1 act conf=17.4
Cc1cc(/C=C2/C(=O)NC(=O)N(Cc3ccco3)C2=O)c(C)n1-c1ccccc1	-52.9*	Rh110 act interf=-4.2;Apaf-1 act conf=13.9
Cc1c2ccncc2c(C)c2c1[nH]c1ccccc12	67.5
O=[N+]([O-])c1ccccc1-c1cc(-c2ccccc2)cc(-c2ccccc2)[n+]1Cc1ccccc1Cl	52.8
CC(=O)OCC[N+](C)(C)C	-3.3
COC(=O)C1=C(c2ccc(OCc3ccccc3)cc2)C[C@@H]2CC[C@H]1N2C(=O)NC1CCN(Cc2ccccc2)CC1	57.7
CCCCn1c(NC(=O)c2ccco2)c(C(=O)OCC)c2nc3ccccc3nc21	82.6
COc1cc(C(c2c(C)[nH]n(-c3ccccc3)c2=O)c2c(C)[nH]n(-c3ccccc3)c2=O)cc(OC)c1OC	91.8
N#Cc1ccc(/C=C/C(=O)O)cc1	-498.8*	Rh110 act interf=9.3;Apaf-1 act conf=8.8
CCC(C)NC(=O)c1c(N)n(Cc2ccc3c(c2)OCO3)c2nc3ccccc3nc12 (centres undefined)	96.1
O=[N+]([O-])c1ccc(NC2CCCC2)c2ccncc12	41.9
CCCNC(=O)c1c(N)n(CC2CCCO2)c2nc3ccccc3nc12 (centres undefined)	92.6
C=CCN1C(=O)NC(=O)C(Cc2ccc(OC)c(OC)c2)C1=O (centres undefined)	-549.5*	Rh110 act interf=5.6;Apaf-1 act conf=15.0
Nc1c(C(=O)NCc2ccco2)c2nc3ccccc3nc2n1Cc1ccc(F)cc1	89.3
CCCCN1C(=N)C(CC)(CC)C(=O)NC1=O	-42.5*	Rh110 act interf=4.4;Apaf-1 act conf=8.1
C=CCN1CC[C@]23c4c5ccc(O)c4O[C@H]2C(=O)CC[C@@]3(O)[C@H]1C5	14.8
O=C(c1ccc2c(c1)ncn2-c1ccc(F)cc1F)N1CCC2(CC1)OCCO2	-75.9*	Rh110 act interf=8.4;Apaf-1 act conf=5.5
O=S1(=O)N(CCN2CC=C(c3c[nH]c4cc(F)ccc34)CC2)c2cccc3c2N1CCC3	50.8
COC(=O)C(Cc1ccc(N(CCCl)CCCl)cc1)N=Cc1ccccc1O (centres undefined)	-62.9*
Nc1cc2nc3ccccc3nc2cc1N	62.4
COc1ccc2c(c1)NP(=S)(Oc1ccccc1)N2 (centres undefined)	50.1
SMILES	Apaf-1 act	others
COc1cc2c3c(c1OC)Oc1ccc(cc1)C[C@H]1c4c(cc(OC)c(OC)c4Oc4ccc(cc4)C[C@@H]3N(C)CC2)CCN1C	45.0
Nc1c(C(=O)NCc2ccco2)c2nc3ccccc3nc2n1CCN1CCOCC1	44.2
O=[N+]([O-])c1ccc(NCCCN2CCOCC2)c2ncccc12	40.4
COCCCn1c(N)c(C(=O)NCCC(C)C)c2nc3ccccc3nc21	90.6
NC(N)=N/N=C/c1cn(-c2ccccc2)nc1-c1cccs1	40.9
CN1CCc2cc3c(c4c2C1Cc1ccccc1-4)OCO3 (centres undefined)	90.9
CN[C@H]1C[C@H]2O[C@@](C)([C@H]1OC)n1c3ccccc3c3c4c(c5c6ccccc6n2c5c31)C(=O)NC4	50.8
ClC1C(Cl)C(Cl)C(Cl)C(Cl)C1Cl (centres undefined)	-1.7
O=[N+]([O-])c1ccc(NC2CCN(Cc3ccccc3)CC2)c2ccncc12	74.2
c1ccc2c(c1)CSc1ccccc1C2C1=NCCN1 (centres undefined)	-228.3*	Rh110 act interf=12.2;Apaf-1 act conf=11.9
COCCCn1c(N)c(C(=O)Nc2sc3c(c2C(=O)OC)CCCC3)c2nc3ccccc3nc21	90.2
Cn1ncnc2c(=O)n(C)c(=O)nc1-2	98.9
CCCCOCCCn1c(N)c(C(=O)OCCOC)c2nc3ccccc3nc21	65.9
COc1ccc(Cn2c(N)c(C(=O)NCc3ccco3)c3nc4ccccc4nc32)cc1	66.9
CCCCCCn1c(N)c(C(=O)NCCN2CCOCC2)c2nc3ccccc3nc21	51.8
COCCCn1c(N)c(C(=O)NCc2ccco2)c2nc3ccccc3nc21	94.6
Ic1ccccc1CN[C@@H]1C2CCN(CC2)[C@@H]1C(c1ccccc1)c1ccccc1	50.2
O=c1[nH]c2ccccc2n1CCCN1CCC(n2c(=O)[nH]c3cc(Cl)ccc32)CC1	-41.4*	Rh110 act interf=3.8;Apaf-1 act conf=3.8
O=[N+]([O-])c1ccc(NCc2ccc(Cl)cc2)c2ccncc12	78.7
CC(NC(C)(C)C)C(=O)c1cccc(Cl)c1 (centres undefined)	-8.4
